In data set [1] the target is T1, Cytochrome P450 1A1 (Homo sapiens, UniProt P04798).
T1 sequence (P04798 whole entry): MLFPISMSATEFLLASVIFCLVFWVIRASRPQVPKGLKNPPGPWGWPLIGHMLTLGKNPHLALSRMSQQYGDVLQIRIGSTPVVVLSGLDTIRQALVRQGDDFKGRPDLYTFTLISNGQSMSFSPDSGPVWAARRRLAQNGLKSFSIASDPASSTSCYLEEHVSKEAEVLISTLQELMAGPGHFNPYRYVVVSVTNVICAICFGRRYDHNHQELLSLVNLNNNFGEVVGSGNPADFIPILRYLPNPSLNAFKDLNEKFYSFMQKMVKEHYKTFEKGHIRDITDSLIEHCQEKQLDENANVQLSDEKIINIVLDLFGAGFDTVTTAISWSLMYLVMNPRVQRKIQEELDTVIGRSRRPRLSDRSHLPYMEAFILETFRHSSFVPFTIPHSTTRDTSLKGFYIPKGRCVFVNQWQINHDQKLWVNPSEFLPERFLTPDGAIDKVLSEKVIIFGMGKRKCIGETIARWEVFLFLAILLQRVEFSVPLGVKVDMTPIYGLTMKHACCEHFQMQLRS
Kind of data set: Inhibition of CYP1A1 (unknown origin)-mediated deethylation of resorufin ethyl ether after 5 mins by spectrofluorimetric analysis. An outline of the steps:
(§1)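 Microsomal P450 (final 5 nM) in 0.1 M potassium phosphate pH 7.6 with MgCl2; resorufin ether or coumarin substrate final 5 μM from DMSO stock; inhibitor added in DMSO, DMSO alone for controls. Reaction started with NADPH regenerating system (NADP+, glucose 6-phosphate, G6P dehydrogenase) at 37 °C; product formation followed fluorimetrically as progress curves.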

Data set [2] concerns the target T2, CYP2A6 (Homo sapiens, UniProt P11509).
T2 sequence (P11509 whole entry): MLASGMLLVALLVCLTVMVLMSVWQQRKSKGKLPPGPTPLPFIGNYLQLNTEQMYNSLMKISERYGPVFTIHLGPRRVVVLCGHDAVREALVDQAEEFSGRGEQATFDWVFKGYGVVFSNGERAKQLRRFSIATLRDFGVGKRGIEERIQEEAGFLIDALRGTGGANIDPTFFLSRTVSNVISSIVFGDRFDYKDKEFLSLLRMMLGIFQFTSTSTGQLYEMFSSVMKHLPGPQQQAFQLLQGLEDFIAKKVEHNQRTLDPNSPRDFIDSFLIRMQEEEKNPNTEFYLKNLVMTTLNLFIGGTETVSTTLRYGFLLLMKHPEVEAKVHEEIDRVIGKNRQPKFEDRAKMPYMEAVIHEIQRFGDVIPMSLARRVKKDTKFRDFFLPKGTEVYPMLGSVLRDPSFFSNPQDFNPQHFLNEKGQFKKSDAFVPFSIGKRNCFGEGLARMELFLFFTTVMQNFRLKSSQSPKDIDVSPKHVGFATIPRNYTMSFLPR
Kind of data set: Inhibition of CYP2A6 (unknown origin)-mediated coumarin 7-hydroxylation after 5 mins by spectrofluorimetric analysis. The note with it: probe coumarin (7-hydroxylation). The procedure, abridged: as §1

In data set [3] the target is Cytochrome P450 2B1 (Rattus norvegicus) (UniProt P00176). Kind of data set: Inhibition of CYP2B1 (rat)-mediated depentylation of resorufin pentyl ether after 5 mins by spectrofluorimetric analysis.
Sequence of Cytochrome P450 2B1 (Rattus norvegicus) (P00176 whole entry, looked up): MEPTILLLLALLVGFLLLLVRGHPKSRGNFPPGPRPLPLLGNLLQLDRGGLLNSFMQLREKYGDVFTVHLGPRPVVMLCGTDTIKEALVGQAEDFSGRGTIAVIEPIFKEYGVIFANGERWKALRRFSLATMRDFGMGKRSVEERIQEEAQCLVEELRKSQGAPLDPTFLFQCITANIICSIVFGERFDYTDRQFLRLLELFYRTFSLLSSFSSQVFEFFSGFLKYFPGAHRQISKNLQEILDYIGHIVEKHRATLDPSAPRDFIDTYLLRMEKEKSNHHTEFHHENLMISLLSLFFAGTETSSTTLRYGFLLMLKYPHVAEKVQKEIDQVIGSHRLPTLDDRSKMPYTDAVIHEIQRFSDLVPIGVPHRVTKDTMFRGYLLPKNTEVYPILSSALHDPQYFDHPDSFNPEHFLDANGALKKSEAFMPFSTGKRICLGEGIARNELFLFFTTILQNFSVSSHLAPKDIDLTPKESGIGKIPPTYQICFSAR

Data on 6 compounds can be found in BindingDB's records for doi:10.1021/jm4003654 (Xavier University of Louisiana, 2013).

With `O=c1cc(-c2ccccc2)oc2cccc(O)c12` [5-Hydroxy-2-phenyl-chromen-4-one], in data set [1], the concentration for half-maximal inhibition (IC50) was determined as 4.03 µM. Regarding `C#CCOc1ccc(-c2cc(O)c3c(=O)cccc-3o2)cc1`, the IC50 at 5 min in data set [2] is greater than 25 µM. In addition, the IC50 in data set [3] was greater than 25 µM. In turn, `O=c1cccc2oc(-c3ccc4c(c3)C=CCO4)cc(O)c1-2` had an IC50 at 5 min in data set [2] greater than 25 µM. Further, the IC50 in data set [3] was greater than 25 µM. Take `C#CCOc1cccc(-c2cc(O)c3c(=O)cccc-3o2)c1`: in data set [2], the IC50 at 5 min is greater than 25 µM. In data set [3], this compound showed an IC50 of 4.08 µM. In the case of `O=c1cccc2oc(-c3ccc4c(c3)OCC=C4)cc(O)c1-2`, in data set [2], the 50% inhibitory concentration (IC50) at 5 min is greater than 25 µM. This compound also came in with an IC50 in data set [3] greater than 25 µM. Take `O=c1cccc2oc(-c3cccc4c3C=CCO4)cc(O)c1-2`: the half-maximal inhibitory concentration (IC50) at 5 min in data set [2] is greater than 25 µM. For the same compound, the IC50 in data set [3] is greater than 25 µM.
